Reference: ChEMBL document CHEMBL3102848, “Carbamazepine derivatives with P2X4 receptor-blocking activity” (Bioorg Med Chem, 2014)
Active and inactive are the calls of the source. The calls are words filed in the database; no cut-off is given here.

Legend:
[1] = biological target: T1, P2X purinoceptor 4 (Homo sapiens) (UniProt Q99571); test: Negative allosteric modulation of human P2X4 receptor expressed in human 1321N1 cells assessed as reduction in ATP-induced cytosolic calcium influx at 3 to 30 uM; format: cell-based
T1 sequence (whole entry): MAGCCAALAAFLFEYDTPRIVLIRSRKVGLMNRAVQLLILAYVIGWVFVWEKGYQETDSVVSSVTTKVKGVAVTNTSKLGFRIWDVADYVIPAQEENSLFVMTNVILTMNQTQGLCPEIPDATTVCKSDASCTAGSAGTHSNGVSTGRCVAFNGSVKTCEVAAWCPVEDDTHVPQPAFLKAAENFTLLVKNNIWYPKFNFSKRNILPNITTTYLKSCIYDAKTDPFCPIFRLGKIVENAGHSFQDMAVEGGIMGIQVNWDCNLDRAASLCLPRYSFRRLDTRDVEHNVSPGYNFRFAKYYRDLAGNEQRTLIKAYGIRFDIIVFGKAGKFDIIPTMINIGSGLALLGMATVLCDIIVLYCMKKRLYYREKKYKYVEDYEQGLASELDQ
Outline: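 1321N1 astrocytoma cells stably expressing human P2X4. Full ATP concentration–response curves (10^-8 to 10^-3 M) for intracellular calcium, recorded without inhibitor and with three fixed modulator levels (3, 10, 30). ATP EC50 and maximal effect (Emax, %) were derived for each condition.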

[2] = Selectivity ratio of IC50 for mouse P2X4 receptor to IC50 for human P2X4 receptor
[3] = biological target: T2, P2X purinoceptor 4 (Mus musculus, UniProt Q9JJX6); test: Antagonist activity at mouse P2X4 receptor assessed as inhibition of ATP-induced cytosolic calcium influx preincubated for 30 mins followed by ATP addition by Fluo-4 AM dye-based fluorescence assay
T2 sequence (Q9JJX6 whole entry): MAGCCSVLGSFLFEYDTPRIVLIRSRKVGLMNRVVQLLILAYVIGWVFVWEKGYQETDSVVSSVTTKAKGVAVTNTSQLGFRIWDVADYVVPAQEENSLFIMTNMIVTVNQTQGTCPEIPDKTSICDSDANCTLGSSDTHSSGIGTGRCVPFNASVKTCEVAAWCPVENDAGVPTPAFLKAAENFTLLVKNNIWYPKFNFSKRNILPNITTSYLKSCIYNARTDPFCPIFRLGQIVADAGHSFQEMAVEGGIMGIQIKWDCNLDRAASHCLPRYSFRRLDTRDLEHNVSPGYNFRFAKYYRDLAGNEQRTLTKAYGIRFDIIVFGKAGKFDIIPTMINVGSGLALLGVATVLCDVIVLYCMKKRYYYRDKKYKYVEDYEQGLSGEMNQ

[4] = biological target: T3, P2X purinoceptor 4 (Homo sapiens, UniProt Q99571); test: Antagonist activity at human P2X4 receptor expressed in human 1321N1 cells assessed as inhibition of ATP-induced cytosolic calcium influx preincubated for 30 mins followed by ATP addition by Fluo-4 AM dye-based fluorescence assay; format: cell-based
T3 sequence (Q99571 whole entry): T1 sequence (whole entry)
Outline: (§1)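 Human P2X4 stably transfected into 1321N1 astrocytoma cells. Inhibition of ATP-induced calcium influx measured as in earlier work. Compounds were first screened at a single high concentration, chosen according to their solubility.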

[5] = biological target: T1, P2X purinoceptor 4 (Homo sapiens); test: Antagonist activity at human P2X4 receptor expressed in human 1321N1 cells assessed as inhibition of ATP-induced cytosolic calcium influx at 10 uM preincubated for 30 mins followed by ATP addition by Fluo-4 AM dye-based fluorescence assay; format: cell-based; outline: as §1
[6] = biological target: T4, P2X purinoceptor 4 (Mus musculus) (UniProt Q9JJX6); test: Antagonist activity at mouse P2X4 receptor assessed as inhibition of ATP-induced cytosolic calcium influx at 100 uM preincubated for 30 mins followed by ATP addition by Fluo-4 AM dye-based fluorescence assay
T4 sequence (whole entry): T2 sequence (Q9JJX6 whole entry)

[7] = biological target: T5, P2X purinoceptor 7 (Homo sapiens) (UniProt Q99572); test: Antagonist activity at human P2X7 receptor expressed in human 1321N1 cells assessed as inhibition of ATP-induced cytosolic calcium influx at 100 uM preincubated for 30 mins followed by ATP addition by Fluo-4 AM dye-based fluorescence assay; format: cell-based
T5 sequence (whole entry): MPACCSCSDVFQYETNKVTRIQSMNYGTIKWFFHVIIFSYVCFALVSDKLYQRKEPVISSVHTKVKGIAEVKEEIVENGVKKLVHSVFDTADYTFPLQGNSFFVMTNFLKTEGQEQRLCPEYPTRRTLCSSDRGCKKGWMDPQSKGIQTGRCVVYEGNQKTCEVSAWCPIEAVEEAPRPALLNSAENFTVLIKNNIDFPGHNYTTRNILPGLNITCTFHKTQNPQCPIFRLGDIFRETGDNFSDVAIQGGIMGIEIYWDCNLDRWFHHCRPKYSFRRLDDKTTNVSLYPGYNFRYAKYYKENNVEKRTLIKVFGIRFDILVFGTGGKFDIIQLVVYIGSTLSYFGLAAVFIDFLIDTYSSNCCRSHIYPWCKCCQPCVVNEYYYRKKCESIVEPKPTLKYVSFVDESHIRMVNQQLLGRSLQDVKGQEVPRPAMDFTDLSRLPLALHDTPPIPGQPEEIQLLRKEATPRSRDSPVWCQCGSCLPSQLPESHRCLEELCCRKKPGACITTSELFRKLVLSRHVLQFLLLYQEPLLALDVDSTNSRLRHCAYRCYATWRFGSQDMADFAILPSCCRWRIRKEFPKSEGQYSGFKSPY

[8] = biological target: T1, P2X purinoceptor 4 (Homo sapiens); test: Antagonist activity at human P2X4 receptor expressed in human 1321N1 cells assessed as inhibition of ATP-induced cytosolic calcium influx at 100 uM preincubated for 30 mins followed by ATP addition by Fluo-4 AM dye-based fluorescence assay; format: cell-based; outline: as §1

Row | Activity [1] | Ratio IC50 [2] | IC50 [3] | IC50 [4] | inhibition [5] | inhibition [6] | inhibition [7] | inhibition [8] | Compound
1 | Active | 3 | 14.9 µM | 3.44 µM | 71% | – | – | – | CC(C)N(C(=O)N1c2ccccc2C=Cc2ccccc21)C(C)C
2 | – | 3 | > 100 µM | 7.78 µM | 49% | 38% | – | – | CCCN(CCC)C(=O)N1c2ccccc2C=Cc2ccccc21
3 | – | 3 | 102 µM | 13.7 µM | – | – | -10% | 72% | O=C(N1CCCCC1)N1c2ccccc2C=Cc2ccccc21
4 | – | – | > 100 µM | 11.4 µM | – | 27% | – | 95% | CCN(CC)C(=O)N1c2ccccc2C=Cc2ccccc21
5 | – | 3 | 98.4 µM | 33.8 µM | – | – | – | 100% | O=C(NC1CCCCC1)N1c2ccccc2C=Cc2ccccc21
6 | – | 3 | 123 µM | 34.1 µM | – | – | 33% | 98% | O=C(N1CCCC1)N1c2ccccc2C=Cc2ccccc21
